# Laboratory results from ChEMBL document CHEMBL1799999, “N-benzoylated phenoxazines and phenothiazines: synthesis, antiproliferative activity, and inhibition of tubulin polymerization” (J Med Chem, 2011).
# Activity calls are given as the source filed them. No cut-off for these calls is given here.
# How the values were obtained:
# K562 [1] = assay: Antiproliferative activity against human K562 cells after 48 hrs by hemocytometric analysis; format: functional, cell-based; settings: K562, 48 h
# In short: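 K562 cells in RPMI 1640 with 10% FBS at 37 °C/5% CO2, plated at 2 × 10^5 cells/mL. Compounds in DMSO/methanol 1:1, final vehicle 0.5%. Cells counted in a Neubauer hemocytometer after 48 h and expressed as % of untreated control. Triplicate wells, three experiments; IC50 by nonlinear regression.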
# Tubulin = Tubulin (Sus scrofa, UniProt P02554+P02550); assay: Inhibition of pig tubulin polymerization determined after 45 mins at 37 degC by turbidimetric analysis; format: protein assay
# In short: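 Microtubule protein (80–90% tubulin with MAPs) from porcine brain, isolated by two cold/warm cycles. Buffer: 20 mM PIPES pH 6.8, 80 mM NaCl, 0.5 mM MgCl2, 1 mM EGTA, 1 mM DTT. Protein at 1.2 mg/mL (about 10 μM tubulin) with 0.6 mM GTP, 1% DMSO, 37 °C.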
# NCI-H460 = assay: Antiproliferative activity against human NCI-H460 cells after 48 hrs by alamar blue assay; format: functional, cell-based; settings: NCI-H460, 48 h
# In short: (§1)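 Cells seeded in growth medium and grown 24 h at 37 °C/5% CO2. 10 mM DMSO stocks diluted in half-log steps into medium, final DMSO 0.316%. After 45 h of compound exposure, AlamarBlue (resazurin) added for a further 3 h, giving 48 h total. Fluorescence read at 590 nm against untreated and cell-free blanks. At least two replicates; IC50 by nonlinear regression.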
# cells = settings: Homo sapiens, 451Lu, 48 h
# COLO 205 = assay: Antiproliferative activity against human COLO205 cells after 48 hrs by alamar blue assay; format: functional, cell-based; settings: COLO 205, 48 h; in short: as §1
# SK-OV-3 = assay: Antiproliferative activity against human SKOV3 cells after 48 hrs by alamar blue assay; format: functional, cell-based; settings: SK-OV-3, 48 h; in short: as §1
# DLD-1 = assay: Antiproliferative activity against human DLD1 cells after 48 hrs by alamar blue assay; format: functional, cell-based; settings: DLD-1, 48 h; in short: as §1
# BT-549 = assay: Antiproliferative activity against human BT549 cells after 48 hrs by alamar blue assay; format: functional, cell-based; settings: BT-549, 48 h; in short: as §1
# SW480 = assay: Antiproliferative activity against human SW480 cells after 48 hrs by alamar blue assay; format: functional, cell-based; settings: SW480, 48 h; in short: as §1
# Potorous tridactylus = assay: Inhibition of tubulin polymerization in Potorous tridactylus Ptk2 cells assessed as destruction of microtubule network at 5 uM after 1 hr by immunofluorescence assay
# In short: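 PtK2 cells exposed 1 h to 5 μM compound in RPMI medium with 2% DMSO; solvent-only controls. Microtubules labelled with Cy3-anti-tubulin antibody and examined by immunofluorescence microscopy.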
# [2] = Antiproliferative activity against human resting PBMC after 72 hrs by sulforhodamine staining method; format: cell-based
# In short: (§2)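 Panel of 83 solid-tumour lines plus resting PBMC, run by the DTP NCI sulforhodamine B staining protocol. Compound exposure 72 h, concentrations from 0.0001 to 10 μM. GI50 taken per line; z-scores computed relative to the panel mean GI50.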
# ASPC1 = assay: Antiproliferative activity against human AsPC1 cells after 72 hrs by sulforhodamine staining method; format: functional; settings: ASPC1, 72 h; in short: as §2
# K562 [3] = assay: Cell cycle arrest in human K562 cells assessed as accumulation at G2/M phase at 30 nM after 24 hrs by flow cytometric analysis; format: functional, cell-based
# In short: (§3)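 K562 cells (2 × 10^5/mL) exposed to graded concentrations for 24 h at 37 °C; vehicle DMSO/MeOH 1:1. Washed in PBS, fixed in ice-cold 70% ethanol, stained 30 min with propidium iodide 0.02 mg/mL plus RNase 0.2 mg/mL. DNA content read by flow cytometry with 488 nm excitation; G2/M fraction scored.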
# K562 [4] = assay: Cell cycle arrest in human K562 cells assessed as accumulation at G2/M phase at 0.003 to. 1 ug/ml after 24 hrs by flow cytometric analysis; format: functional, cell-based; in short: as §3
SMILES,IC50 (K562 [1]) [nM],IC50 (Tubulin) [nM],further results
Clc1ccc2c(c1)Nc1ccccc1S2,> 100000,,
COc1cc(C(=O)N2c3ccccc3Oc3ccc(Cl)cc32)cc(OC)c1OC,24000,,
O=C(c1ccc([N+](=O)[O-])cc1)N1c2ccccc2Oc2ccc(Cl)cc21,> 80000,5030,
O=C(c1ccc(Br)cc1)N1c2ccccc2Oc2ccc(Cl)cc21,> 25000,,
COc1cc(C(=O)N2c3ccccc3[S+]([O-])c3ccccc32)cc(OC)c1OC,8030,> 10000,
COc1ccc(C(=O)N2c3ccccc3Oc3ccc(C#N)cc32)cc1,160,2700,
N#Cc1ccc2c(c1)Oc1ccccc1N2,> 10000,> 10000,
N#Cc1ccc2c(c1)Oc1ccccc1N2C(=O)c1ccccc1,230,1200,
COc1ccc(C(=O)N2c3ccccc3S(=O)(=O)c3ccccc32)cc1,280,2530,
COc1ccc(C(=O)CN2c3ccccc3Oc3ccc(Cl)cc32)cc1,> 20000,,
O=C(c1ccccc1)N1c2ccccc2S(=O)(=O)c2ccccc21,> 30000,,
COc1cc(C(=O)N2c3ccccc3Sc3ccccc32)cc(OC)c1OC,1860,4960,
COc1ccc(C(=O)N2c3ccccc3[S+]([O-])c3ccc(OC)cc32)cc1 (configuration not stated),1650,23310,
COc1ccc(CC(=O)N2c3ccccc3Oc3ccccc32)cc1,4810,> 10000,
COc1ccc(C(=O)N2c3ccccc3[S+]([O-])c3ccccc32)cc1,420,9390,
COc1ccc(C(=O)N2c3ccccc3Sc3ccc(C(F)(F)F)cc32)cc1,4600,> 10000,
O=C(c1ccc(C(F)(F)F)cc1)N1c2ccccc2Oc2ccc(Cl)cc21,> 75000,,
COc1ccc(C(=O)N2c3ccccc3Oc3ccccc32)cc1,33,1100,IC50 (NCI-H460): 270 nM; IC50 (cells): 60 nM; IC50 (COLO 205): 240 nM; IC50 (SK-OV-3): 210 nM; IC50 (DLD-1): 250 nM; IC50 (BT-549): 120 nM; IC50 (SW480): 240 nM
COc1ccc(C(=O)N2c3ccccc3Oc3ccc(Cl)cc32)cc1O,80,730,IC50 (NCI-H460): 390 nM; IC50 (cells): 27 nM; inhibition (Potorous tridactylus): Active; IC50 (COLO 205): 2680 nM; IC50 (SK-OV-3): 170 nM; GI50 at 72 h [2]: > 10000 nM; IC50 (DLD-1): 230 nM; IC50 (BT-549): 320 nM; GI50 (ASPC1): > 10000 nM; IC50 (SW480): 240 nM
COc1ccc(C(=O)N2c3ccccc3Sc3ccc(OC)cc32)cc1,970,3230,

SMILES,IC50 (K562 [1]) [nM],IC50 (Tubulin) [nM],further results
COc1ccc(C(=O)N2c3ccccc3Oc3cc(C#N)ccc32)cc1,14,730,IC50 (NCI-H460): 15 nM; IC50 (cells): 2 nM; IC50 (COLO 205): 6 nM; IC50 (SK-OV-3): 6 nM; GI50 at 72 h [2]: > 10000 nM; Activity (K562 [3]): Active; IC50 (DLD-1): 9 nM; Activity (K562 [4]): Active; IC50 (BT-549): 8 nM; GI50 (ASPC1): > 10000 nM; IC50 (SW480): 8 nM
COc1ccc(C(=O)N2c3ccccc3[S+]([O-])c3ccc(Cl)cc32)cc1 (configuration not stated),1400,2790,
COc1ccc(C(=O)N2c3ccccc3Oc3ccc(Cl)cc32)cc1,140,570,IC50 (NCI-H460): 680 nM; IC50 (cells): 90 nM; IC50 (COLO 205): 430 nM; IC50 (SK-OV-3): 350 nM; IC50 (DLD-1): 540 nM; IC50 (BT-549): 330 nM; IC50 (SW480): 530 nM
COc1ccc(C(=O)N2c3ccccc3Sc3ccccc32)cc1OCc1ccccc1,> 30000,,
CC(=O)N1c2ccccc2Oc2ccc(Cl)cc21,> 30000,,
COc1cc(C(=O)N2c3ccccc3Oc3ccc(Cl)cc32)cc(OC)c1O,4630,680,
c1ccc2c(c1)Nc1ccccc1S2 [PHENOTHIAZINE],> 100000,,
N#Cc1ccc2c(c1)Oc1ccccc1N2C(=O)c1ccc(Cl)cc1,490,2390,
CC(=O)O[C@H]1C(=O)[C@@]2(C)[C@H]([C@H](OC(=O)c3ccccc3)[C@]3(O)C[C@H](OC(=O)[C@H](O)[C@@H](NC(=O)c4ccccc4)c4ccccc4)C(C)=C1C3(C)C)[C@]1(OC(C)=O)CO[C@@H]1C[C@@H]2O [PACLITAXEL],,,IC50 (NCI-H460): 4 nM; IC50 (COLO 205): 5 nM; IC50 (SK-OV-3): 6 nM; IC50 (DLD-1): 50 nM; IC50 (BT-549): 6 nM; IC50 (SW480): 11 nM
O=C(c1ccccc1)N1c2ccccc2S(=O)(=O)c2ccc(Cl)cc21,> 30000,,
COc1ccc(C(=O)N2c3ccccc3Oc3cccc(C#N)c32)cc1,120,960,
COc1cc2c(c(OC)c1OC)-c1ccc(OC)c(=O)cc1[C@@H](NC(C)=O)CC2 [COLCHICINE],,,IC50 (NCI-H460): 27 nM; IC50 (cells): 17 nM; inhibition (Potorous tridactylus): Active; IC50 (COLO 205): 21 nM; IC50 (SK-OV-3): 29 nM; IC50 (DLD-1): 89 nM; Activity (K562 [4]): Active; IC50 (BT-549): 23 nM; IC50 (SW480): 30 nM
O=C(c1ccccc1)N1c2ccccc2Sc2ccc(Cl)cc21,> 30000,,
COc1ccc(CC(=O)N2c3ccccc3Oc3ccc(Cl)cc32)cc1,550,1100,
O=C(c1ccccc1)N1c2ccccc2[S+]([O-])c2ccc(Cl)cc21 (configuration not stated),> 30000,,
c1ccc2c(c1)Nc1ccccc1O2 [PHENOXAZINE],> 30000,> 10000,
COc1cc(C(=O)N2c3ccccc3S(=O)(=O)c3ccccc32)cc(OC)c1OC,2600,2460,
O=C(c1ccccc1)N1c2ccccc2[S+]([O-])c2ccccc21,> 30000,,
O=C(c1ccccc1)N1c2ccccc2Sc2ccccc21,> 30000,,
O=C(c1ccc2c(c1)OCO2)N1c2ccccc2Oc2ccc(Cl)cc21,1120,1130,

SMILES,IC50 (K562 [1]) [nM],IC50 (Tubulin) [nM],further results
COc1ccc(C(=O)N2c3ccccc3S(=O)(=O)c3ccc(Cl)cc32)cc1,800,1050,
COc1cc(C(=O)N2c3ccccc3[S+]([O-])c3ccc(Cl)cc32)cc(OC)c1OC (configuration not stated),35000,> 10000,
COc1ccc(C(=O)N2c3ccccc3S(=O)(=O)c3ccc(OC)cc32)cc1,1580,4690,
COc1cccc(C(=O)N2c3ccccc3Oc3ccc(Cl)cc32)c1,1380,650,
COc1ccc(C(=O)N2c3ccccc3Sc3ccc(SC)cc32)cc1,3620,1430,
COc1cc(C(=O)N2c3ccccc3S(=O)(=O)c3ccc(Cl)cc32)cc(OC)c1OC,4200,> 10000,
COc1ccc(C(=O)N2c3ccccc3Sc3ccc(Cl)cc32)cc1,840,870,
O=C(c1ccc(Cl)cc1)N1c2ccccc2Oc2ccc(Cl)cc21,20000,2420,
COc1ccc(C(=O)N2c3ccccc3[S+]([O-])c3ccccc32)cc1O,300,8400,
Clc1ccc2c(c1)Nc1ccccc1O2,> 30000,> 10000,
COc1ccc(CC(=O)N2c3ccccc3Sc3ccc(Cl)cc32)cc1,8000,,
COc1ccc(C(=O)N2c3ccccc3Sc3ccccc32)cc1,330,2230,
COc1ccc(C(=O)N2c3ccccc3Sc3ccccc32)cc1O,210,1400,
COc1cc(C(=O)N2c3ccccc3Sc3ccc(Cl)cc32)cc(OC)c1OC,11000,> 10000,
COc1ccc(C(=O)N2c3cc(Cl)ccc3Oc3ccc(Cl)cc32)cc1,490,700,
COc1ccc(C(=O)N2c3ccccc3S(=O)(=O)c3ccccc32)cc1O,180,3000,
CN(C)c1ccc(C(=O)N2c3ccccc3Oc3ccc(Cl)cc32)cc1,1210,880,
COC(=O)Nc1nc2cc(C(=O)c3cccs3)ccc2[nH]1 [NOCODAZOLE],,,IC50 (NCI-H460): 68 nM; IC50 (cells): 72 nM; IC50 (COLO 205): 88 nM; IC50 (SK-OV-3): 80 nM; IC50 (DLD-1): 190 nM; IC50 (BT-549): 69 nM; IC50 (SW480): 120 nM
